Data as given in ChEMBL document CHEMBL3351368, “Biphenyl-4-carboxylic acid [2-(1H-indol-3-yl)-ethyl]-methylamide (CA224), a nonplanar analogue of fascaplysin, inhibits Cdk4 and tubulin polymerization: evaluation of in vitro and in vivo anticancer activity” (J Med Chem, 2014).
Activity calls are given as the source filed them.

What was measured:
NCI-H460 = test: Antitumor activity against human NCI-H460 cells xenografted in SCID mouse assessed as inhibition of tumor growth at 100 mg/kg, ip relative to untreated control; assay type: functional, organism-based; parameters: dose 100 mg/kg
Procedure, shortened: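 Female SCID mice (15-24 g, 6-8 weeks) were given 5.3 × 10^6 NCI-H460 cells s.c. on the dorsal side. At 4-6 mm tumours (about 6 days) they were randomised into groups of 6 or 7 and dosed i.p. for 9 consecutive days. Tumour size was recorded every 2-5 days; weight = L × W² × 0.5. %T/C and %GI = 100 − %T/C; Student t-test versus control.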

Tubulin (Homo sapiens) = Tubulin (Homo sapiens) (UniProt P68371+Q9H4B7+P0DPH7+P68366+Q13509+Q71U36+P04350+Q3ZCM7+P07437+P68363+Q9BQE3+Q6PEY2+Q13885+Q9BVA1+Q9BUF5); test: Inhibition of tubulin polymerization in p53+, pRb+ human A549 cells assessed as paclitaxel-mediated polymerization treated simultaneously measured after 30 mins by Western blot analysis; assay type: cell-based
NCI-H1299 [1] = test: Growth inhibition of p53 null, pRb+ human NCI-H1299 cells after 48 hrs by MTT assay; assay type: functional, cell-based; conditions: NCI-H1299, 48 h
Procedure, shortened: (§1)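 MTT cell proliferation assay. IC50 (µM) was defined as the concentration giving 50% inhibition of cell growth.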

MiaPaCa = test: Effect on p21 level in p53His273 mutant, pRb+ human MiaPaCa cells at IC50 concentration after 48 hrs by Western blot analysis; assay type: functional
NCI-H358 [2] = test: Cell cycle arrest in human NCI-H358 cells assessed as accumulation of cells at G2/M phase at IC50 concentration after 12 hrs by flow cytometry in presence of nocodazole for 18 hrs (reference value: 42%); assay type: functional
Mus musculus = test: Toxicity in human HCT116 cells xenografted in SCID mouse assessed as change in body weight at 100 mg/kg, ip relative to untreated control; assay type: organism-based, HCT-116; parameters: dose 100 mg/kg, route intraperitoneal; conditions: in vivo
Procedure, shortened: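 SCID male mice, 18-25 g, 6-8 weeks old, received 6.6 × 10^6 HCT-116 cells subcutaneously on the dorsal side. Randomized into groups of 7 at 4-6 mm tumors (about 5 days), then dosed intraperitoneally for 9 consecutive days. Tumor size recorded every 2-5 days, weight = L×W²×0.5; %GI = 100 − %T/C. Body weight taken daily relative to start; Student t-test.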

[3] = Cell cycle arrest in mouse BNL-SVA.8 cells assessed as accumulation of cells at subG1 phase at IC50 concentration after 48 hrs by flow cytometry (reference value: 0%); assay type: functional
Procedure, shortened: (§2)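 Normal (BNL CL2) and SV40 large T-antigen transformed (BNL SV A.8) mouse embryonic hepatic cells were treated at IC50 or IC70 concentration for 48 h. Analysis was by FACS, with apoptosis taken as % cells in the sub-G1 peak. Untreated cells served as control.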

[4] = Volume of distribution in BALB/c mouse at 1 mg/kg, iv; assay type: ADME, organism-based; parameters: dose 1 mg/kg, route intravenous; conditions: in vivo
Procedure, shortened: (§3)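 BALB/c mice given a single dose of 1.0 mg/kg IV or 10 mg/kg orally; plasma concentration followed over time and pharmacokinetic parameters derived from the time-concentration profile.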

[5] = Cell cycle arrest in mouse BNL-SVA.8 cells assessed as accumulation of cells at G2/M phase at IC50 concentration after 48 hrs by flow cytometry (reference value: 13%); assay type: functional; procedure, shortened: as §2
A549 [6] = test: Cell cycle arrest in human A549 cells assessed as accumulation of cells at G0/G1 phase at IC50 concentration after 24 hrs by flow cytometry (reference value: 49%); assay type: functional
[7] = AUC (0 to infinity) in BALB/c mouse at 1 mg/kg, iv; assay type: ADME, organism-based; parameters: time infinity, dose 1 mg/kg, route intravenous; conditions: plasma; procedure, shortened: as §3
[8] = target: Protein kinase C alpha type (Homo sapiens) (UniProt P17252); test: Inhibition of human PKCalpha assessed as enzyme activity at 10 uM
[9] = Maximum tolerated dose in ip dosed Swiss mouse assessed as body weight change treated for 5 days; assay type: ADME, organism-based; conditions: in vivo
Procedure, shortened: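 Swiss albino mice, 6 per group, are dosed intraperitoneally once daily for five days (Q1D x 5) at several doses. The formulation contains Tween 20. Body weight is tracked over a two-week study, and MTD is set as the dose giving >10% weight loss; a drop of >20% is rated highly significant.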

LS174T [10] = test: Induction of p21 level in p53+, pRb+ human LS 174T cells at IC50 concentration after 24 hrs by Western blot analysis
A549 [11] = test: Anticancer activity against p53+, pRb+ human A549 cells assessed as reduction in colony formation efficiency at 1.4 uM after 24 hrs by visual count/crystal violet staining method; assay type: functional; conditions: A549, 24 h
Procedure, shortened: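 Long-term survival assay. A549 and Calu-1 cells treated with a range of concentrations, colonies counted, efficiency expressed as percent of colonies versus untreated cultures. Means and standard deviations of three independent experiments.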

BNL-CL2 = test: Cell cycle arrest in mouse BNL-CL2 cells assessed as accumulation of cells at G2/M phase at IC70 concentration after 48 hrs by flow cytometry; assay type: functional, cell-based; procedure, shortened: as §2
[12] = Growth inhibition of mouse BNL-CL2 cells after 48 hrs by MTT assay; assay type: functional, cell-based; conditions: BNL CL.2, 48 h; procedure, shortened: as §1
NCI-H358 [13] = test: Cell cycle arrest in human NCI-H358 cells assessed as accumulation of cells at G0/G1 phase at IC50 concentration after 18 hrs by flow cytometry in presence of […] uM hydroxyurea for 18 hrs (reference value: 50%); assay type: functional
[14] = Growth inhibition of p53+, pRb+ human NCI-H460 cells after 48 hrs by MTT assay; assay type: functional, cell-based; conditions: NCI-H460, 48 h; procedure, shortened: as §1
NCI-H358 [15] = test: Cell cycle arrest in human NCI-H358 cells assessed as accumulation of cells at S phase at IC50 concentration after 12 hrs by flow cytometry in presence of nocodazole for 18 hrs (reference value: 10%); assay type: functional
CYP2C19 = CYP2C19 (Homo sapiens, UniProt P33261); test: Inhibition of human recombinant CYP2C19 at 10 uM; assay type: ADME
[16] = Cell cycle arrest in mouse BNL-CL2 cells assessed as accumulation of cells at G2/M phase at IC50 concentration after 48 hrs by flow cytometry (reference value: 23%); assay type: functional; procedure, shortened: as §2
LS174T [17] = test: Reduction Cdk1 level in p53+, pRb+ human LS 174T cells at IC50 concentration after 24 hrs by Western blot analysis
A549 [18] = test: Cell cycle arrest in human A549 cells assessed as accumulation of cells at G2/M phase at IC50 concentration after 24 hrs by flow cytometry (reference value: 22%); assay type: functional
[19] = Cell cycle arrest in mouse BNL-SVA.8 cells assessed as accumulation of cells at S phase at IC50 concentration after 48 hrs by flow cytometry (reference value: 23%); assay type: functional; procedure, shortened: as §2
[20] = target: Serine/threonine-protein kinase PLK3 (Homo sapiens) (UniProt Q9H4B4); test: Inhibition of human Plk3 assessed as enzyme activity at 10 uM
NCI-H1299 [21] = test: Cell cycle arrest in human NCI-H1299 cells assessed as accumulation of cells at G2/M phase at IC50 concentration after 24 hrs by flow cytometry (reference value: 18%); assay type: functional

Sequence of CYP2C19 (P33261 whole entry): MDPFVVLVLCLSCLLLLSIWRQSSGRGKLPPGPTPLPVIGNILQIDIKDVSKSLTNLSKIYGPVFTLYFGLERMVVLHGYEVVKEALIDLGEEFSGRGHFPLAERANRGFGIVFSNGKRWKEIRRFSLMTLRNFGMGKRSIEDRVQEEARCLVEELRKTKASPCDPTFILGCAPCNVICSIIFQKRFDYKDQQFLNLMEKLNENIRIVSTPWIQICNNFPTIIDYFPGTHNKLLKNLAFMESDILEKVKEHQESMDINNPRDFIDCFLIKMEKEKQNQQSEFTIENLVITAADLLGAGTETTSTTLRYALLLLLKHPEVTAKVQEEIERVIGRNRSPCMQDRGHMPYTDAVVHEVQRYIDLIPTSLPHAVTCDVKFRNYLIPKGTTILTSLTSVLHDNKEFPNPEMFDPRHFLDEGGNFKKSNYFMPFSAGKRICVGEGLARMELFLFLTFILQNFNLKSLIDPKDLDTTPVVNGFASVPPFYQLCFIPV
Sequence of Serine/threonine-protein kinase PLK3 (Homo sapiens) (Q9H4B4 whole entry, looked up): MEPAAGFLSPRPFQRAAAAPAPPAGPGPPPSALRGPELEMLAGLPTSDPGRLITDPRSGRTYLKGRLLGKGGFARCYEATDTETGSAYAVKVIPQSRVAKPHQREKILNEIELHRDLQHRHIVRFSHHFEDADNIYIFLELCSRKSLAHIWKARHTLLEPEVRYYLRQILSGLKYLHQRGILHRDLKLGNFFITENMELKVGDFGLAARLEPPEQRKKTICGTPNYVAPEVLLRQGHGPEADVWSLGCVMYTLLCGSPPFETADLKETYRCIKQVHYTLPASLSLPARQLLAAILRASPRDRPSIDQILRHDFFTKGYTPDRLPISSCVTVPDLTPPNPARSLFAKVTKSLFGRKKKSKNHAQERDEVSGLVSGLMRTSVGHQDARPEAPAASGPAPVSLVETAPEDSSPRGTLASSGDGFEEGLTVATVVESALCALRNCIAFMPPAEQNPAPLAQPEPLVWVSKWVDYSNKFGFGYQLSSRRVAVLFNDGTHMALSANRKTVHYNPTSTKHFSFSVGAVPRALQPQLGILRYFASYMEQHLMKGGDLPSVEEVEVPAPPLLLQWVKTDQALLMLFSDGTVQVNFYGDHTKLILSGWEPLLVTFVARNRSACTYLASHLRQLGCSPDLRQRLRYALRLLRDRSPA

Compound: CN(CCc1c[nH]c2ccccc12)C(=O)c1ccc(-c2ccccc2)cc1
- Activity (NCI-H460): Active
- inhibition (Tubulin (Homo sapiens)): Dose-dependent effect
- IC50 (NCI-H1299 [1]): 2500 nM
- Activity (MiaPaCa): inactive
- Activity (NCI-H358 [2]): 74%
- Activity (Mus musculus): <= 10%
- Activity [3]: 31%
- Vd [4]: 2.52 L/kg
- Activity [5]: 14%
- Activity (A549 [6]): 3%
- AUC(0-inf) [7]: 189 ng·h/mL
- inhibition [8]: inactive
- MTD at 120 h [9]: 1000 mg/kg
- Activity (LS174T [10]): Active
- inhibition at 1.4 µM (A549 [11]): 50%
- Activity (BNL-CL2): Active
- IC50 [12]: 2600 nM
- Activity (NCI-H358 [13]): 16%
- IC50 [14]: 2000 nM
- Activity (NCI-H358 [15]): 10%
- inhibition at 10 µM (CYP2C19): 19%
- Activity [16]: 54%
- inhibition (LS174T [17]): Active
- Activity (A549 [18]): 89%
- Activity [19]: 21%
- inhibition [20]: inactive
- Activity (NCI-H1299 [21]): 71%
